ChEMBL document CHEMBL1208778, “Synthesis and anti-cancer activity of chalcone linked imidazolones” (2010)
The source made the active and inactive calls. No cut-off for these calls is given here.

Legend:
Format in all cases: functional
[1] = Growth inhibition of human RPMI8266 cells
Method in brief: (§1)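 Five-dose testing was run within the NCI (Bethesda) in vitro Anticancer Screen Program on a panel of 53 human tumour cell lines from nine cancer types. Growth inhibition is reported as GI50.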

[2] = tested on: K562; assay: Growth inhibition of human K562 cells; method in brief: as §1
[3] = tested on: A549; assay: Growth inhibition of human A549 cells; method in brief: as §1
[4] = tested on: EKVX; assay: Growth inhibition of human EKVX cells; method in brief: as §1
[5] = tested on: HOP-62; assay: Growth inhibition of human HOP62 cells; method in brief: as §1
[6] = tested on: HOP-92; assay: Growth inhibition of human HOP92 cells; method in brief: as §1
[7] = tested on: NCI-H226; assay: Growth inhibition of human NCI-H226 cells; method in brief: as §1
[8] = tested on: NCI-H23; assay: Growth inhibition of human NCI-H23 cells; method in brief: as §1
[9] = tested on: NCI-H322M; assay: Growth inhibition of human NCI-H322M cells; method in brief: as §1
[10] = tested on: NCI-H460; assay: Growth inhibition of human NCI-H460 cells; method in brief: as §1
[11] = tested on: NCI-H522; assay: Growth inhibition of human NCI-H522 cells; method in brief: as §1
[12] = tested on: COLO 205; assay: Growth inhibition of human COLO205 cells; method in brief: as §1
[13] = tested on: HCC 2998; assay: Growth inhibition of human HCC2998 cells; method in brief: as §1
[14] = tested on: HCT-116; assay: Growth inhibition of human HCT116 cells; method in brief: as §1
[15] = tested on: HCT-15; assay: Growth inhibition of human HCT15 cells; method in brief: as §1
[16] = tested on: HT-29; assay: Growth inhibition of human HT-29 cells; method in brief: as §1
[17] = tested on: KM12; assay: Growth inhibition of human KM12 cells; method in brief: as §1
[18] = tested on: SW-620; assay: Growth inhibition of human SW620 cells
Method in brief: (§2)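 Compounds that passed a preliminary screen were tested at five doses in the NCI (Bethesda) in vitro Anticancer Screen Program against a 53-line human tumour panel spanning leukemia, lung, colon, CNS, melanoma, ovarian, renal, prostate and breast. Growth inhibition is reported as GI50.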

[19] = tested on: SF-268; assay: Growth inhibition of human SF268 cells; method in brief: as §1
[20] = tested on: SF-295; assay: Growth inhibition of human SF295 cells; method in brief: as §1
[21] = tested on: SF-539; assay: Growth inhibition of human SF539 cells; method in brief: as §1
[22] = tested on: SNB-19; assay: Growth inhibition of human SNB19 cells; method in brief: as §2
[23] = tested on: SNB-75; assay: Growth inhibition of human SNB75 cells; method in brief: as §2
[24] = tested on: U-251; assay: Growth inhibition of human U251 cells; method in brief: as §2
[25] = tested on: A498; assay: Growth inhibition of human A498 cells; method in brief: as §1
[26] = tested on: 786-0; assay: Growth inhibition of human 786-0 cells; method in brief: as §1
[27] = tested on: ACHN; assay: Growth inhibition of human ACHN cells; method in brief: as §1
[28] = tested on: CAKI-1; assay: Growth inhibition of human Caki1 cells; method in brief: as §1
[29] = tested on: RXF 393; assay: Growth inhibition of human RXF393 cells; method in brief: as §1
[30] = tested on: SN12C; assay: Growth inhibition of human SN12C cells; method in brief: as §2
[31] = tested on: TK-10; assay: Growth inhibition of human TK10 cells; method in brief: as §2
[32] = tested on: UO-31; assay: Growth inhibition of human UO31 cells; method in brief: as §2
[33] = tested on: PC-3; assay: Growth inhibition of human PC3 cells; method in brief: as §1
[34] = tested on: OVCAR-3; assay: Growth inhibition of human OVCAR-3 cells; method in brief: as §1
[35] = tested on: OVCAR-4; assay: Growth inhibition of human OVCAR4 cells; method in brief: as §1
[36] = tested on: OVCAR-5; assay: Growth inhibition of human OVCAR5 cells; method in brief: as §1
[37] = tested on: OVCAR-8; assay: Growth inhibition of human OVCAR8 cells; method in brief: as §1
[38] = tested on: NCI/ADR-RES; assay: Growth inhibition of human NCI/ADR-RES cells; method in brief: as §1
[39] = tested on: SK-OV-3; assay: Growth inhibition of human SKOV3 cells; method in brief: as §2
[40] = tested on: MCF7; assay: Growth inhibition of human MCF7 cells; method in brief: as §1
[41] = tested on: MDA-MB-231; assay: Growth inhibition of human MDA-MB-231 cells; method in brief: as §1
[42] = Growth inhibition of human Hs 578T cells; method in brief: as §1
[43] = tested on: BT-549; assay: Growth inhibition of human BT549 cells; method in brief: as §1
[44] = tested on: T47D; assay: Growth inhibition of human T47D cells; method in brief: as §2
[45] = tested on: LOX IMVI; assay: Growth inhibition of human LOXIMVI cells; method in brief: as §1
[46] = tested on: Malme-3M; assay: Growth inhibition of human MALME-3M cells; method in brief: as §1
[47] = tested on: M14; assay: Growth inhibition of human M14 cells; method in brief: as §1
[48] = tested on: MDA-MB-435; assay: Growth inhibition of human MDA-MB-435 cells; method in brief: as §1
[49] = tested on: SK-MEL-2; assay: Growth inhibition of human SK-MEL-2 cells; method in brief: as §1
[50] = tested on: SK-MEL-28; assay: Growth inhibition of human SK-MEL-28 cells; method in brief: as §1
[51] = tested on: SK-MEL-5; assay: Growth inhibition of human SK-MEL-5 cells; method in brief: as §1
[52] = tested on: UACC-257; assay: Growth inhibition of human UACC257 cells; method in brief: as §2
[53] = tested on: UACC-62; assay: Growth inhibition of human UACC62 cells; method in brief: as §2
[54] = tested on: MCF7; assay: Cell cycle arrest in human MCF7 cells assessed as accumulation at G0 phase at 10 uM after 24 hrs by FACS analysis
Method in brief: (§3)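 MCF-7 breast carcinoma cells were exposed to 10 µM test compound for 24 h, with DMSO as the vehicle control. Cell-cycle distribution was read by FACS as the percentage of cells in G0, G1, S and G2/M.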

[55] = tested on: MCF7; assay: Cell cycle arrest in human MCF7 cells assessed as accumulation at G1 phase at 10 uM after 24 hrs by FACS analysis; method in brief: as §3
[56] = tested on: MCF7; assay: Cell cycle arrest in human MCF7 cells assessed as accumulation at S phase at 10 uM after 24 hrs by FACS analysis; method in brief: as §3
[57] = tested on: MCF7; assay: Cell cycle arrest in human MCF7 cells assessed as accumulation at G2/M phase at 10 uM after 24 hrs by FACS analysis; method in brief: as §3
[58] = tested on: MCF7; assay: Cell cycle arrest in human MCF7 cells assessed as accumulation at G0 phase at 30 uM after 24 hrs by FACS analysis
Method in brief: (§4)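 MCF-7 cells were treated at 30 µM for 24 h alongside a DMSO control. Fractions in G0, G1, S and G2/M phases were measured by FACS, and values are means of three experiments.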

[59] = tested on: MCF7; assay: Cell cycle arrest in human MCF7 cells assessed as accumulation at G1 phase at 30 uM after 24 hrs by FACS analysis; method in brief: as §4
[60] = tested on: MCF7; assay: Cell cycle arrest in human MCF7 cells assessed as accumulation at S phase at 30 uM after 24 hrs by FACS analysis; method in brief: as §4
[61] = tested on: MCF7; assay: Cell cycle arrest in human MCF7 cells assessed as accumulation at G2/M phase at 30 uM after 24 hrs by FACS analysis; method in brief: as §4

SMILES: COc1cc(/C=C/C(=O)c2cccc(-n3cc(-c4ccc(Cl)cc4)[nH]c3=O)c2)cc(OC)c1OC
- GI50 [1]: 3.92 µM
- GI50 [2]: 3.69 µM
- GI50 [3]: inactive
- GI50 [4]: inactive
- GI50 [5]: inactive
- GI50 [6]: inactive
- GI50 [7]: inactive
- GI50 [8]: 3.56 µM
- GI50 [9]: 12.9 µM
- GI50 [10]: 3.74 µM
- GI50 [11]: 4.1 µM
- GI50 [12]: 7.38 µM
- GI50 [13]: 2.46 µM
- GI50 [14]: 1.39 µM
- GI50 [15]: 3.85 µM
- GI50 [16]: 2 µM
- GI50 [17]: 5.45 µM
- GI50 [18]: 1.75 µM
- GI50 [19]: 5.07 µM
- GI50 [20]: 24.3 µM
- GI50 [21]: 3.49 µM
- GI50 [22]: 16.1 µM
- GI50 [23]: inactive
- GI50 [24]: 2.12 µM
- GI50 [25]: 30.2 µM
- GI50 [26]: 2.14 µM
- GI50 [27]: 7.17 µM
- GI50 [28]: inactive
- GI50 [29]: 3.22 µM
- GI50 [30]: 5.14 µM
- GI50 [31]: 6.46 µM
- GI50 [32]: 7.03 µM
- GI50 [33]: inactive
- GI50 [34]: 2.4 µM
- GI50 [35]: 11.4 µM
- GI50 [36]: 3.11 µM
- GI50 [37]: 3.85 µM
- GI50 [38]: 2.36 µM
- GI50 [39]: 31.4 µM
- GI50 [40]: 1.74 µM
- GI50 [41]: 13.8 µM
- GI50 [42]: 5.96 µM
- GI50 [43]: 12.3 µM
- GI50 [44]: 6.65 µM
- GI50 [45]: 1.72 µM
- GI50 [46]: 18.1 µM
- GI50 [47]: 4.36 µM
- GI50 [48]: 3.63 µM
- GI50 [49]: 3.44 µM
- GI50 [50]: 10.9 µM
- GI50 [51]: 8.7 µM
- GI50 [52]: 17.4 µM
- GI50 [53]: 8.88 µM
- Activity [54]: 4.49%
- Activity [55]: 67.68%
- Activity [56]: 13.91%
- Activity [57]: 13.92%
- Activity [58]: 12%
- Activity [59]: 44%
- Activity [60]: 17%
- Activity [61]: 27%
